Measurements from ChEMBL document CHEMBL3785029, “Synthesis and Characterization of Fatty Acid Conjugates of Niacin and Salicylic Acid” (J Med Chem, 2016).
The source made the active and inactive calls. The calls are words filed in the database; no cut-off is given here.

What was measured:
[1] = AUClast in Sprague-Dawley rat at 300 mg/kg, po measured up to 24 hrs post dose; format: ADME, organism-based; design: dose 300 mg/kg, time < 24 hr, route oral; conditions: in vivo
Summary of the method: (§1)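 Single oral dose of 300 mg/kg to Sprague Dawley rats. Plasma collected at 0, 0.5, 1, 2, 4, 8 and 24 hr. Analytes were the parent, the salicylate-linker and linker-DHA metabolites, salicylic acid and salicyluric acid; Cmax and AUClast derived.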

[2] = tested on: Plasma; experiment: Drug metabolism in Sprague-Dawley rat plasma assessed as N-(2-aminoethyl)-2-hydroxy-benzamide formation at 300 mg/kg, po measured up to 24 hrs post dose; format: ADME, organism-based; conditions: in vivo; summary of the method: as §1
[3] = tested on: Liver; experiment: Drug metabolism in Sprague-Dawley rat liver assessed as salicylic acid formation at 300 mg/kg, po administered for 14 days followed by 7 day washout cycle measured on day 21; format: ADME, organism-based; conditions: in vivo
[4] = tested on: Rattus norvegicus; experiment: Cmax in Sprague-Dawley rat assessed as salicylic acid at 300 mg/kg, po measured up to 24 hrs post dose; format: ADME, organism-based; design: dose 300 mg/kg, route oral; conditions: in vivo; summary of the method: as §1
[5] = tested on: Liver; experiment: Drug metabolism in Sprague-Dawley rat liver assessed as salicyluric acid formation at 300 mg/kg, po administered for 7 days measured 4 hrs post dose on day 7; format: ADME, organism-based; conditions: in vivo
Summary of the method: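 Male Sprague Dawley rats, groups of 4, dosed orally at 300 mg/kg once daily for 14 days. Animals killed on days 1, 3, 7 and 14, with plasma, brain, epididymal fat, liver and muscle taken 4 hr after dosing. Parent, salicylic acid and salicyluric acid were measured.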

[6] = tested on: Plasma; experiment: Drug uptake in Sprague-Dawley rat plasma at 300 mg/kg, po administered for 14 days followed by 7 day washout cycle measured on day 21; format: ADME, organism-based; conditions: in vivo
[7] = tested on: Rattus norvegicus; experiment: AUClast in Sprague-Dawley rat assessed as salicylate-linker metabolite N-(2-aminoethyl)-2-hydroxy-benzamide at 300 mg/kg, po measured up to 24 hrs post dose; format: ADME, organism-based; design: time < 24 hr, dose 300 mg/kg, route oral; conditions: in vivo; summary of the method: as §1
[8] = Plasma concentration in Sprague-Dawley rat at 300 mg/kg, po administered for 7 days measured 4 hrs post dose on day 7; format: ADME, organism-based
Summary of the method: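 Male Sprague Dawley rats in groups of 4 received 300 mg/kg orally once daily for up to 14 days. Animals were sacrificed on days 1, 3, 7 and 14, with plasma and tissues (brain, epididymal fat, liver, muscle) collected 4 h after dosing. Samples were analysed by LC/MS/MS for parent compound, salicylic acid and salicyluric acid.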

[9] = tested on: Rattus norvegicus; experiment: Cmax in Sprague-Dawley rat assessed as salicyluric acid at 300 mg/kg, po measured up to 24 hrs post dose; format: ADME, organism-based; design: dose 300 mg/kg, route oral; conditions: in vivo; summary of the method: as §1
[10] = tested on: Muscle tissue; experiment: Drug metabolism in Sprague-Dawley rat muscle assessed as salicylic acid formation at 300 mg/kg, po administered for 14 days followed by 7 day washout cycle measured on day 21; format: ADME, organism-based; conditions: in vivo
[11] = tested on: Liver; experiment: Drug uptake in Sprague-Dawley rat liver at 300 mg/kg, po administered for 14 days followed by 7 day washout cycle measured on day 21; format: ADME, organism-based; conditions: in vivo
[12] = Inhibition of NFkappaB in mouse RAW264.7 cells preincubated for 2 hrs followed by LPS addition for 3 hrs by luciferase reporter gene assay relative to control; format: cell-based
[13] = Cmax in Sprague-Dawley rat at 100 mg/kg, po administered as single dose measured up to 6 hrs post dose by LC/MS/MS analysis; format: ADME, organism-based; design: dose 100 mg/kg, route oral; conditions: in vivo
Summary of the method: (§2)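 Single oral dose to Sprague Dawley rats; plasma collected at 0.25, 0.5, 1, 2, 4 and 6 hr; analytes in plasma quantified by LC/MS/MS.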

[14] = Drug uptake in Sprague-Dawley rat liver at 300 mg/kg, qd administered through oral gavage for 7 days measured 2 hrs post last dose by LC/MS/MS analysis; format: ADME, organism-based; conditions: read-out: Drug uptake
[15] = tested on: Rattus norvegicus; experiment: Cmax in portal vein cannulated Sprague-Dawley rat assessed as N-(2-aminoethyl)nicotinamide at 30 mg/kg, po measured up to 140 mins; format: ADME, organism-based; design: dose 30 mg/kg, route oral; conditions: in vivo
Summary of the method: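 Sprague Dawley rats surgically fitted with indwelling jugular vein and portal vein cannulas; oral dosing, then serial blood draws from both portal and jugular veins at 10, 20, 40 min and 1, 2, 4, 6 hr post dose; plasma analysed for parent and metabolites by LC/MS/MS.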

[16] = molecular target: T1, Sterol regulatory element-binding protein 2 (Homo sapiens) (UniProt Q12772); experiment: Inhibition of SREBP2 maturation in human HepG2 cells at 25 uM after overnight incubation by immunoblot analysis in the presence of atorvastatin; format: cell-based
T1 sequence (whole entry): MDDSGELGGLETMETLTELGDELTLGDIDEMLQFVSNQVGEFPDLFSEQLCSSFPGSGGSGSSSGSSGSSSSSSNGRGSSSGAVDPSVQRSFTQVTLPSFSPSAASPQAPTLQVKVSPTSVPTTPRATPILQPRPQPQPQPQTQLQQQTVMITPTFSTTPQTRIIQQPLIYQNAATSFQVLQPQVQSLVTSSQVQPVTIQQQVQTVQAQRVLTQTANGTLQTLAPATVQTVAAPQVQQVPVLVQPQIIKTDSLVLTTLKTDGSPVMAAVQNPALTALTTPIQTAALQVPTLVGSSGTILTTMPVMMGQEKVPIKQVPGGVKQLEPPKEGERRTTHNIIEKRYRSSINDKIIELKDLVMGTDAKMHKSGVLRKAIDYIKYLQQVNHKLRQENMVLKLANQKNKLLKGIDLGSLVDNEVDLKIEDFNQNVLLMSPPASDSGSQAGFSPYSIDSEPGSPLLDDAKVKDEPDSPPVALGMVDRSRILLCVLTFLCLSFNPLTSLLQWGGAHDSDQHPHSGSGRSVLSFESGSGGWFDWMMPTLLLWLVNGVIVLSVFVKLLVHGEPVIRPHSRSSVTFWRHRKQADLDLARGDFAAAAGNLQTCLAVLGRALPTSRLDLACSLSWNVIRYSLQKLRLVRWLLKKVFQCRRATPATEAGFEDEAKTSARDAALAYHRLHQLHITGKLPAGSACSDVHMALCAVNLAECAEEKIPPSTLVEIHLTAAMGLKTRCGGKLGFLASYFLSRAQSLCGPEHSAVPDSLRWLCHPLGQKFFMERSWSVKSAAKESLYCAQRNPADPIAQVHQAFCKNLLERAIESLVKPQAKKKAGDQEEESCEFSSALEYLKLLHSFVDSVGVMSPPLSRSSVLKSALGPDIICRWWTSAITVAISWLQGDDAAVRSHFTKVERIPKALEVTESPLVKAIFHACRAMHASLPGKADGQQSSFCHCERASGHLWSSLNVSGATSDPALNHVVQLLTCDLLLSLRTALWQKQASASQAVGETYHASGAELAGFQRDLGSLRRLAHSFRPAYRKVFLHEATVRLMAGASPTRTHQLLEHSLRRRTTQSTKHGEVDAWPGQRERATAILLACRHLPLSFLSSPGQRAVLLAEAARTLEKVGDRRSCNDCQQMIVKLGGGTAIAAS
Summary of the method: (§3)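 Human HepG2 cells incubated with compound (25 and 50 µM), alone or together with 10 µM atorvastatin; mature SREBP-2 protein level assessed.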

[17] = tested on: Plasma; experiment: Drug metabolism in Sprague-Dawley rat plasma assessed as niacin linker metabolite N-(2-aminoethyl)nicotinamide formation at 300 mg/kg, qd administered through oral gavage for 7 days measured 2 hrs post last dose by LC/MS/MS analysis; format: ADME, organism-based; conditions: in vivo
[18] = tested on: Rattus norvegicus; experiment: Cmax in Sprague-Dawley rat assessed as nicotinuric acid at 100 mg/kg, po administered as single dose measured up to 6 hrs post dose by LC/MS/MS analysis; format: ADME, organism-based; design: dose 100 mg/kg, route oral; conditions: in vivo; summary of the method: as §2
[19] = molecular target: T1, Sterol regulatory element-binding protein 2 (Homo sapiens); experiment: Inhibition of SREBP2 maturation in human HepG2 cells at 25 to 50 uM after overnight incubation by immunoblot analysis; format: cell-based; summary of the method: as §3

AUC(0-t) at 24 h [1] [ng·h/mL]	Drug metabolism [2]	Drug metabolism [3]	Cmax [4] [ng/mL]	Drug metabolism [5] [ng/g]	Drug uptake [6]	AUClast [7] [ng·h/mL]	concentration at 4 h [8] [ng/mL]	Cmax [9] [ng/mL]	Drug metabolism [10]	Drug uptake [11]	IC50 [12] [µM]	Structure (SMILES)	Cmax [13] [ng/mL]	concentration at 2 h [14] [ng/g]	Cmax [15] [ng/mL]	inhibition [16]	Drug metabolism [17] [ng/mL]	Cmax [18] [ng/mL]	inhibition [19]
1940	metabolite_detected	metabolite_notdetected	75	506.48	Not Active	2611	116	563	metabolite_notdetected	Not Active	25.4	CC/C=C\C/C=C\C/C=C\C/C=C\C/C=C\C/C=C\CCC(=O)NCCNC(=O)c1ccccc1O [EDASALONEXENT]							
												CC/C=C\C/C=C\C/C=C\C/C=C\C/C=C\CCCC(=O)NCCNC(=O)c1cccnc1	212	7.5	2061	Active	2296	1131	Dose-dependent effect
